The source of these data is publication PMC4201300 (Biochemistry, 2014).

Square brackets hold non-standard residues; d marks the D form. Peptide text beside a SMILES is read from it. pT = C[C@@H](OP(=O)(O)O)[C@H](N)C(=O)O

A word on the Kd: it is the constant that tells how readily two partners part at equilibrium.

The target of experiment [1] is T1, Pellino2 FHA domain (amino acids 15–275 of Pellino2) (Homo sapiens, UniProt Q9HAT8).
T1 sequence (Q9HAT8 15-275): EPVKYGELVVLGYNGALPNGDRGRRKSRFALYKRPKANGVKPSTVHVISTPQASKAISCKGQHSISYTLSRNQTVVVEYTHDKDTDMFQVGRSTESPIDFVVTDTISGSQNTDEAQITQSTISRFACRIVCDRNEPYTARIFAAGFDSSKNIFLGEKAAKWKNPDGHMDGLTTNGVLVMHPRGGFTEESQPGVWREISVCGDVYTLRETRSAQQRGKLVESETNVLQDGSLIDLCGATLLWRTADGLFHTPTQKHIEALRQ
Description: Fluorescence polarization peptide binding assay, Pellino2 FHA domain. The following applies: for fold change in KD relative to pT141+3Y (preference for the pTxxY motif): binding weaker than for pT141+3Y, Figure 4A. (In general: Fluorescence polarisation rises when a labelled molecule tumbles more slowly, as on binding a larger partner.)

Experiment [2] concerns the target IRAK1pT141 peptide (amino acids 137–145 of IRAK1 with phosphothreonine at 141) (human) (UniProt P51617). Description: fluorescence polarisation.
The target of experiment [3] is T2, Pellino3b FHA domain (amino acids 2–304) (Homo sapiens, UniProt Q8N2H9).
T2 sequence (Q8N2H9 2-304 isoform Q8N2H9-2): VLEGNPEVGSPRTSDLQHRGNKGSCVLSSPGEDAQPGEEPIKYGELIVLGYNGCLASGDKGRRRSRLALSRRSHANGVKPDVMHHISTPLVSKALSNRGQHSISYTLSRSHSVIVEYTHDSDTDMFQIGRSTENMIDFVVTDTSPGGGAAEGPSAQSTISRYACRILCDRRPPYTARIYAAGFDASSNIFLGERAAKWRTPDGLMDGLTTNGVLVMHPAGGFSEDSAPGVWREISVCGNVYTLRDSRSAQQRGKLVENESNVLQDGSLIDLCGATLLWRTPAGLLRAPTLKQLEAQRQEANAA
Description: Fluorescence polarization peptide binding assay, Pellino3b FHA domain. Particulars: ratio of KD values. The gist of the method: (§1)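 His6-tagged FHA domains were expressed in E. coli BL21(DE3) pLys. The tag was removed with TEV during dialysis (4 °C for Pellino1, 22 °C for Pellino3a/3b), then cation exchange (pH 6 Pellino1/3b, pH 5.5 Pellino3a) and gel filtration. 50 nM N-terminally fluorescein-labelled phosphopeptide was titrated with 0–190 μM domain in PBS pH 7.4 at 25 °C. Baseline-corrected polarization was fit to a simple isotherm; mean KD from ≥3 experiments, expressed relative to pT141+3Y KD.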

Experiment [4] deals with T3, Pellino1 FHA domain (amino acids 2–287) (Mus musculus, UniProt Q8C669).
T3 sequence (Q8C669 2-287): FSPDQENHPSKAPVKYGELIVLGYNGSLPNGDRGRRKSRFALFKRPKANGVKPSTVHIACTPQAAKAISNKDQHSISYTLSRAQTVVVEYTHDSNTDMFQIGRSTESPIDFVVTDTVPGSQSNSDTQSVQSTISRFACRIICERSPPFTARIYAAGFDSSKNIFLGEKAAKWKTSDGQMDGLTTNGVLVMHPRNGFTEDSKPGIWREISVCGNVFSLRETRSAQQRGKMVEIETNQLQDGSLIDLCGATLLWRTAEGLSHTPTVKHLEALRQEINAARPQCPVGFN
Description: Fluorescence polarization peptide binding assay, Pellino1 FHA domain. The following applies: ratio of KD values. Summed up:
as §1

In experiment [5] the target is T4, Pellino3a FHA domain (amino acids 40–305) (Homo sapiens, UniProt Q8N2H9).
T4 sequence (Q8N2H9 40-305): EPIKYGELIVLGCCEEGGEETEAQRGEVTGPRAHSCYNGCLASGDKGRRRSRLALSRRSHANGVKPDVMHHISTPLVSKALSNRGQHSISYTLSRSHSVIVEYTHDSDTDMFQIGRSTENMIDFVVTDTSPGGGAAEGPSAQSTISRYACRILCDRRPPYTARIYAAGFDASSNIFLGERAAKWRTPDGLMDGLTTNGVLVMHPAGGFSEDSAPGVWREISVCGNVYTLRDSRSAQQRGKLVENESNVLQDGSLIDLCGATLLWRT
The experiment can be described thus: Fluorescence polarization peptide binding assay, Pellino3a FHA domain. Particulars: ratio of KD values. The gist of the method:
as §1

The next experiment has as its target Pellino2 (UniProt Q9HAT8). Description: GST pull-down from lysate, Xpress and pT blots. Particulars: reference: wild-type IRAK1-197; sites T141.
The target in experiment [6] is Pellino2 FHA domain, 15-275 (UniProt Q9HAT8). The experiment can be described thus: fluorescence polarization titration. The following applies: reference: pT141+3S peptide (native S144); sites S144.
In experiment [7] the target is T5, Pellino2 FHA domain (amino acids 15–275 of Pellino2) (human, UniProt Q9HAT8 15-275).
T5 sequence (looked up): T1 sequence (Q9HAT8 15-275)
Description: fluorescence polarisation.

The target in experiment [8] is T6, Pellino3b FHA domain (amino acids 2–304) (human, UniProt Q8N2H9-2 2-304).
T6 sequence (looked up): T2 sequence (Q8N2H9 2-304 isoform Q8N2H9-2)
Description: fluorescence polarisation.

Experiment [9] deals with T7, Pellino1 FHA domain (amino acids 2–287, mouse) (mouse, UniProt Q8C669 2-287).
T7 sequence (looked up): T3 sequence (Q8C669 2-287)
Description: fluorescence polarisation.

The target of experiment [10] is scrambled version of the pT141 peptide. Description: fluorescence polarisation.

Chain of Pellino2 FHA domain, 15-275 (Q9HAT8 whole entry, looked up, the tested form may be a part): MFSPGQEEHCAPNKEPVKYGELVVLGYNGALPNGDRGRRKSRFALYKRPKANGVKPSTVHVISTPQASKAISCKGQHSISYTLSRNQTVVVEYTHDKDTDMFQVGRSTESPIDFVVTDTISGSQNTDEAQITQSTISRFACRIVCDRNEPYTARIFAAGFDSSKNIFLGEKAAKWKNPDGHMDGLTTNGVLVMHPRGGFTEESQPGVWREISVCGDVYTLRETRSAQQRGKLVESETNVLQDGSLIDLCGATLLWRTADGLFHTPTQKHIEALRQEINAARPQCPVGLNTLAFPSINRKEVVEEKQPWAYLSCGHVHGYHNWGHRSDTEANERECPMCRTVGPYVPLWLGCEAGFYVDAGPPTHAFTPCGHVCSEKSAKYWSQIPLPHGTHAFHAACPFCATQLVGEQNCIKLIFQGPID
Chain of IRAK1pT141 peptide (amino acids 137–145 of IRAK1 with phosphothreonine at 141) (human) (P51617 whole entry, looked up, the tested form may be a part): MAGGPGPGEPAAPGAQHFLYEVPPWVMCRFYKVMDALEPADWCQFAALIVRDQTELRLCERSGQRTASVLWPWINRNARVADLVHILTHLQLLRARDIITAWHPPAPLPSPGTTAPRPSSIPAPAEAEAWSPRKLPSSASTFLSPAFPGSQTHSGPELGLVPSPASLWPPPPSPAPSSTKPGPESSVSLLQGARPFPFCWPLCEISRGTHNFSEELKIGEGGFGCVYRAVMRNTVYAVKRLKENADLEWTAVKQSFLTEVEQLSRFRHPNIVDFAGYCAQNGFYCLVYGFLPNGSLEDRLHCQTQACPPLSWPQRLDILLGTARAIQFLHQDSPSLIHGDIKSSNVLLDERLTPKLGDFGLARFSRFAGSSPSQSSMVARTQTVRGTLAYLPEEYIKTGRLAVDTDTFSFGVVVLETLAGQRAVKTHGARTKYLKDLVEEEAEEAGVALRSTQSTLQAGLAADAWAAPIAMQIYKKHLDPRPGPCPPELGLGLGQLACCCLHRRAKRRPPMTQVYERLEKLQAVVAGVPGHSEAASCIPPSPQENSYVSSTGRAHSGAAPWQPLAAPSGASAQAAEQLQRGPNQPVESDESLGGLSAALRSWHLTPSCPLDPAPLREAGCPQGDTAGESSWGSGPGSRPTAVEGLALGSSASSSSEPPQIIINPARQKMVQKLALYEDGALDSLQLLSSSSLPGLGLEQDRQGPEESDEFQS

For `CC(C)C[C@H](NC(=O)[C@H](Cc1ccccc1)NC(=O)[C@@H](NC(=O)[C@H](CO)NC(=O)[C@H](CO)NC(=O)[C@H](C)NC(=O)[C@H](CO)NC(=O)[C@@H](N)Cc1ccc(O)cc1)[C@@H](C)OP(=O)(O)O)C(=O)N[C@@H](Cc1ccc(O)cc1)C(=O)N1CCC[C@H]1C(N)=O` [IRAK1pT141+3Y] (H-YSASS[pT]FLYP-NH2; N-terminus assumed), the “KD fold stronger than that for pT141+3S” value in experiment [1] (ratio of KD values) is given as 4.6 fold.

Regarding “Pellino2 FHA domain (amino acids 15–275 of Pellino2) (from UniProt Q9HAT8 15-275) (domain or fragment)”, the Kd in experiment [2] is 820 nM.

Regarding `CC(C)C[C@H](NC(=O)[C@H](Cc1ccccc1)NC(=O)[C@@H](NC(=O)[C@H](CO)NC(=O)[C@H](CO)NC(=O)[C@H](C)NC(=O)[C@H](CO)NC(=O)[C@@H](N)Cc1ccc(O)cc1)[C@@H](C)OP(=O)(O)O)C(=O)N[C@@H](CC(=O)O)C(=O)N1CCC[C@H]1C(N)=O` [IRAK1pT141+3D] (H-YSASS[pT]FLDP-NH2; N-terminus assumed), the “times weaker binding than for the pT141+3Y peptide” value in experiment [3], in [4] and in experiment [5] was “at least 13 times” throughout. Further, the “fold change in KD relative to pT141+3Y (preference for the pTxxY motif)” value in experiment [1] worked out at 23 fold.

In the case of `CC[C@H](C)[C@H](NC(=O)[C@H](CC(C)C)NC(=O)[C@H](Cc1ccccc1)NC(=O)[C@@H](NC(=O)[C@H](CO)NC(=O)[C@H](CO)NC(=O)[C@H](C)NC(=O)[C@H](CO)NC(=O)[C@@H](N)Cc1ccc(O)cc1)[C@@H](C)OP(=O)(O)O)C(=O)N1CCC[C@H]1C(N)=O` [IRAK1pT141+3I] (H-YSASS[pT]FLIP-NH2; N-terminus assumed), the “fold change in KD relative to pT141+3Y (preference for the pTxxY motif)” value in experiment [1] worked out at 12 fold.

Regarding IRAK1 1-197 (from UniProt P51617) T141A, in the experiment with Pellino2, the “binding against the reference” value was “weaker”.

Consider “IRAK1 137-145 (from UniProt P51617) pT141+3D peptide”, for which, in experiment [6], the fold change (fold weaker KD) was 5.

On to fluorescein-YSSAS[pT]FLYP-NH2 (also: fluorescein: FITC or 5,6-FAM) [pT141+3Y peptide (IRAK1pT141 with tyrosine at position +3)], for which the figures for the Kd in experiment [7] and in [9] were 180 nM and 770 nM, respectively. Further, the binding result in experiment [8] is listed as “binds”.

As for fluorescein-YSSAS[pT]FLIP-NH2 (also: fluorescein: FITC or 5,6-FAM) [pT141+3I peptide (IRAK1pT141 with isoleucine at position +3)], in experiment [8], the binding result is “binds”. The same molecule registered a Kd in [9] of 1800 nM.

B1: Pellino2 FHA domain (amino acids 15–275 of Pellino2) (domain or fragment)
chain: T1 sequence (Q9HAT8 15-275)
B1 came in with a fold weaker affinity than for pT141 in [10] of over 100 fold.
